Data published in ChEMBL document CHEMBL3232915, “Discovery, optimization, and characterization of novel D2 dopamine receptor selective antagonists” (J Med Chem, 2014).
Values belong to the molecule of their own block, whether it stands above or below them.

Tests used:
[1] = target: T1, D(2) dopamine receptor (Homo sapiens, UniProt P14416); test: Antagonist activity at D2 receptor (unknown origin) expressed in Flp-In TREx 293 cells coexpressing chimeric Gqi5 protein assessed as calcium accumulation by Fluo-8AM dye based fluorescence analysis; assay type: functional, cell-based
T1 sequence (P14416 whole entry): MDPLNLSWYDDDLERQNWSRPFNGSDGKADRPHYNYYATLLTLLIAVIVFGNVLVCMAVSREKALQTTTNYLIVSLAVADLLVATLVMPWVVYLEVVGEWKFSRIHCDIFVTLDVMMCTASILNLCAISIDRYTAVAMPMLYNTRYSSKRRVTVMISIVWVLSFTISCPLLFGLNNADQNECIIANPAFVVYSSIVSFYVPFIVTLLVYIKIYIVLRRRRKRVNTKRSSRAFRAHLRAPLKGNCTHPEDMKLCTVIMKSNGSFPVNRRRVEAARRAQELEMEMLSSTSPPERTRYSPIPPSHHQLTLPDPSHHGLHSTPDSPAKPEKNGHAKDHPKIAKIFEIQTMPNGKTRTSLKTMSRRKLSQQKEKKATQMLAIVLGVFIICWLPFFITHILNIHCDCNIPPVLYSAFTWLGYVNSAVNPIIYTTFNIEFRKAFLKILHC

[2] = target: T2, D(3) dopamine receptor (Homo sapiens, UniProt P35462); test: Displacement of [3H]methylspiperone from human D3 receptor expressed in HEK293 cell membrane after 90 mins by scintillation counting analysis; assay type: cell membranes
T2 sequence (P35462 whole entry): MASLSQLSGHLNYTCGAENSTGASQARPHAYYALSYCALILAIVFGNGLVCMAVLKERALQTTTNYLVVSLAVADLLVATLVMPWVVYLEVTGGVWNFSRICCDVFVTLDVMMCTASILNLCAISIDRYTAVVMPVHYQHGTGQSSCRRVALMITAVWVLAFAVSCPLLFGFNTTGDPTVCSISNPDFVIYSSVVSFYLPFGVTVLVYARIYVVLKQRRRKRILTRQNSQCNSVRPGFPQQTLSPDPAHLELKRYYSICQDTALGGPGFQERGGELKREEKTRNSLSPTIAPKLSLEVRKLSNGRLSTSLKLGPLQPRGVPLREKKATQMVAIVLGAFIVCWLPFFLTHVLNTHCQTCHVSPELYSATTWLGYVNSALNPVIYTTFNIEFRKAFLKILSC

[3] = target: T2, D(3) dopamine receptor; test: Antagonist activity at ProLink-tagged D3 receptor (unknown origin) expressed in CHO cells assessed as inhibition of dopamine-stimulated beta-arrestin binding treated for 90 mins prior to dopamine challenge by PathHunter DiscoveRx assay; assay type: cell-based
[4] = target: T1, D(2) dopamine receptor; test: Antagonist activity at ProLink-tagged D2 receptor (unknown origin) expressed in CHO cells assessed as inhibition of dopamine-stimulated beta-arrestin binding treated for 90 mins prior to dopamine challenge by PathHunter DiscoveRx assay; assay type: cell-based
[5] = target: T1, D(2) dopamine receptor; test: Displacement of [3H]methylspiperone from human D2L receptor expressed in HEK cell membrane after 90 mins by scintillation counting analysis; assay type: cell membranes, HEK293
[6] = tested on: CHO; test: Ratio of AC50 for ProLink-tagged D3 receptor (unknown origin) expressed in CHO cells to AC50 for ProLink-tagged D2 receptor (unknown origin) expressed in CHO cells by beta-arrestin assay; assay type: cell-based; settings: Homo sapiens
[7] = tested on: HEK293; test: Ratio of Ki for human D3 receptor expressed in HEK293 cell membrane to Ki for human D2L receptor expressed in HEK cell membrane; assay type: cell-based
In short: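 Competition binding with [3H]methylspiperone on membranes from stable HEK cells. […] Incubation 90 min at room temperature in EBSS with sodium metabisulfite, nonspecific binding with 4 µM (+)-butaclamol, then GF/C filtration and scintillation counting. Ki from IC50 via Cheng–Prusoff.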

SMILES: COc1ccc(NC(=O)c2ccc3c(c2)N(C)C(=O)c2ccccc2[S+]3[O-])cc1 (racemic)
AC50 [1]: 353 nM

SMILES: CN(C)CCCNC(=O)c1ccc2c(c1)N(C)C(=O)c1ccccc1[S+]2[O-] (racemic)
AC50 [1]: 560 nM

SMILES: CCN1C(=O)c2ccccc2[S+]([O-])c2ccc(C(=O)OCc3ccc(OC)cc3)cc21 (racemic)
AC50 [1]: > 77000 nM

SMILES: CCN1C(=O)c2ccccc2S(=O)(=O)c2ccc(C(=O)NCc3ccc(OC)cc3)cc21
AC50 [1]: > 77000 nM

SMILES: CN1C(=O)c2ccccc2[S+]([O-])c2ccc(C(=O)NCCc3cccs3)cc21 (racemic)
Ki [2]: 9200 nM
AC50 [3]: 20400 nM
AC50 [4]: 913 nM
AC50 [1]: 89 nM
Ki [5]: 190 nM

SMILES: CN1C(=O)c2ccccc2[S+]([O-])c2ccc(C(=O)NCc3cccc(Cl)c3)cc21 (racemic)
AC50 [1]: 281 nM

SMILES: CN1C(=O)c2ccccc2[S@+]([O-])c2ccc(C(=O)NCc3ccc(Cl)cc3)cc21
AC50 [3]: 10200 nM
AC50 [4]: 2890 nM
AC50 [1]: 280 nM
Ratio [6]: 4.5

SMILES: CCN1C(=O)c2ccccc2[S+]([O-])c2ccc(C(=O)N(C)Cc3ccc(OC)cc3)cc21 (racemic)
AC50 [1]: > 77000 nM

SMILES: COc1ccc(CNC(=O)c2ccc3c(c2)NC(=O)c2ccccc2[S+]3[O-])cc1 (racemic)
AC50 [1]: 887 nM

SMILES: CN1C(=O)c2ccccc2[S@+]([O-])c2ccc(C(=O)NCc3ccc(Br)cc3)cc21
Ki [2]: 370 nM
AC50 [3]: 4570 nM
AC50 [4]: 1020 nM
Ratio Ki [7]: 1.5
AC50 [1]: 89 nM
Ratio [6]: 4.5
Ki [5]: 240 nM

SMILES: CN1C(=O)c2ccccc2[S+]([O-])c2ccc(C(=O)Nc3ccccc3)cc21 (racemic)
AC50 [1]: 1580 nM

SMILES: CCN1C(=O)c2ccccc2[S@+]([O-])c2ccc(C(=O)N[C@H](C)c3ccc4ccccc4c3)cc21
Ki [2]: 3400 nM
AC50 [3]: 32400 nM
AC50 [4]: 2890 nM
Ratio Ki [7]: 11.7
AC50 [1]: 353 nM
Ratio [6]: 11.2
Ki [5]: 290 nM

SMILES: CCN1C(=O)c2ccccc2[S@+]([O-])c2ccc(C(=O)N[C@H](C)c3ccc(Br)cc3)cc21
Ki [2]: 880 nM
AC50 [3]: 9130 nM
AC50 [4]: 1290 nM
Ratio Ki [7]: 1.7
AC50 [1]: 223 nM
Ratio [6]: 7.1
Ki [5]: 530 nM

SMILES: CN1C(=O)c2ccccc2[S+]([O-])c2ccc(C(=O)NCCN3CCCCC3)cc21 (racemic)
AC50 [1]: 112 nM

More lines, main results first:

AC50 [1]: 353 nM
SMILES: CCN1C(=O)c2ccccc2[S+]([O-])c2ccc(C(=O)NCCc3ccc(OC)cc3)cc21 (racemic)

AC50 [1]: 8870 nM
SMILES: COc1ccc(CNC(=O)c2ccc3c(c2)N(Cc2ccccc2)C(=O)c2ccccc2[S+]3[O-])cc1 (racemic)

AC50 [1]: 56000 nM
SMILES: CCN(Cc1ccccc1)C(=O)c1ccc2c(c1)N(CC)C(=O)c1ccccc1[S+]2[O-] (racemic)

AC50 [1]: 177 nM
SMILES: CCN1C(=O)c2ccccc2[S+]([O-])c2ccc(C(=O)NCc3ccc(C)cc3)cc21 (racemic)

AC50 [1]: 141 nM
SMILES: CCN1C(=O)c2ccccc2[S+]([O-])c2ccc(C(=O)NCc3ccc(C(F)(F)F)cc3)cc21 (racemic)

AC50 [1]: 223 nM
SMILES: CN1C(=O)c2ccccc2[S+]([O-])c2ccc(C(=O)NCc3ccccc3)cc21 (racemic)

AC50 [1]: 445 nM
SMILES: CCN1C(=O)c2ccccc2[S+]([O-])c2ccc(C(=O)NCc3ccccc3)cc21 (racemic)

AC50 [1]: 353 nM
SMILES: CCN1C(=O)c2ccccc2[S+]([O-])c2ccc(C(=O)NCc3ccc4c(c3)OCO4)cc21 (racemic)

Ki [2]: 230 nM
AC50 [3]: 3240 nM
AC50 [4]: 576 nM
AC50 [1]: 56 nM
Ki [5]: 90 nM
SMILES: CCN1C(=O)c2ccccc2[S@+]([O-])c2ccc(C(=O)NCc3ccc(F)cc3)cc21
Ratio Ki [7]: 2.6
Ratio [6]: 5.6

AC50 [1]: 353 nM
SMILES: CCN1C(=O)c2ccccc2[S+]([O-])c2ccc(C(=O)NCc3ccc(S(C)(=O)=O)cc3)cc21 (racemic)

AC50 [1]: 112 nM
SMILES: COc1ccc(CNC(=O)c2ccc3c(c2)N(C)C(=O)c2ccccc2[S+]3[O-])cc1 (racemic)

AC50 [1]: 4460 nM
SMILES: CCN1C(=O)c2ccccc2[S+]([O-])c2ccc(C(=O)NCc3ccccc3OC)cc21 (racemic)
